Laboratory results from ChEMBL document CHEMBL4257446, “Synthesis and biological evaluation of chalcone-linked pyrazolo[1,5-a]pyrimidines as potential anticancer agents” (Medchemcomm, 2017).
Activity calls are given as the source filed them. The rule behind the calls is not given here.

Experiments:
MDA-MB-231 = assay: Antiproliferative activity against human MDA-MB-231 cells after 24 hrs by MTT assay; assay type: functional, cell-based; conditions: MDA-MB-231, 24 h
Summary of the method: (§1)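 Cells exposed to a range of compound concentrations; viability read by MTT assay. IC50 (concentration giving 50% growth inhibition) calculated and reported as mean ± S.D. of three independent experiments, each run in triplicate.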

A549 [1] = assay: Antiproliferative activity against human A549 cells after 24 hrs by MTT assay; assay type: functional, cell-based; conditions: A549, 24 h; summary of the method: as §1
DU-145 = assay: Antiproliferative activity against human DU145 cells after 24 hrs by MTT assay; assay type: functional, cell-based; conditions: DU-145, 24 h; summary of the method: as §1
HEK293 [2] = assay: Antiproliferative activity against HEK293 cells after 24 hrs by MTT assay; assay type: cell-based; conditions: Homo sapiens, HEK293, 24 h
A549 [3] = assay: Cell cycle arrest in human A549 cells assessed as accumulation of cells at G2/M phase at 2 uM after 24 hrs by propidium iodide staining-based flow cytometric analysis (reference value: 20.4%); assay type: functional
HEK293 [4] = assay: Cell cycle arrest in HEK293 cells after 24 hrs by propidium iodide staining-based flow cytometric analysis; conditions: human, hek293, 24 h
A549 [5] = assay: Decrease in STAT3 protein expression in human A549 cells in STAT3 levels at 2 uM after 24 hrs by Western blot analysis; assay type: functional, cell-based
Summary of the method: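 A549 cells exposed at 2 μM final concentration and collected 24 h later. Total protein lysate extracted and immunoblotted with antibodies against the EGFR/STAT3 pathway proteins. Erlotinib-treated cells were the positive control and untreated cells the negative control.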

A549 [6] = assay: Induction of apoptosis in human A549 cells assessed as increase in p53 levels at 2 uM after 24 hrs by Western blot analysis; assay type: functional, cell-based
Summary of the method: (§2)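 A549 cells given 2 μM final concentration for 24 h. Total lysate probed by western blot for apoptosis-related proteins (Bax, p53, p21, caspase-3, Bcl2). Erlotinib served as positive control and untreated cells as negative control.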

A549 [7] = assay: Induction of apoptosis in human A549 cells assessed as increase in p21 levels at 2 uM after 24 hrs by Western blot analysis; assay type: functional, cell-based; summary of the method: as §2
A549 [8] = assay: Induction of apoptosis in human A549 cells assessed as increase in Bax levels at 2 uM after 24 hrs by Western blot analysis; assay type: functional, cell-based; summary of the method: as §2
A549 [9] = assay: Induction of apoptosis in human A549 cells assessed as decrease in Bcl2 levels at 2 uM after 24 hrs by Western blot analysis; assay type: functional, cell-based; summary of the method: as §2
HEK293 [10] = assay: Induction of apoptosis in HEK293 cells assessed as effect on p21 levels after 24 hrs by Western blot analysis; assay type: cell-based; conditions: human, hek293, 24 h
HEK293 [11] = assay: Induction of apoptosis in HEK293 cells assessed as effect on p53 levels after 24 hrs by Western blot analysis; assay type: cell-based; conditions: human, hek293, 24 h
HEK293 [12] = assay: Induction of apoptosis in HEK293 cells assessed as effect on Bax levels after 24 hrs by Western blot analysis; assay type: cell-based; conditions: human, hek293, 24 h
HEK293 [13] = assay: Induction of apoptosis in HEK293 cells assessed as effect on Bcl2 levels after 24 hrs by Western blot analysis; assay type: cell-based; conditions: human, hek293, 24 h
A549 [14] = assay: Induction of apoptosis in human A549 cells assessed as decrease in pro-caspase-9 levels at 2 uM after 24 hrs by Western blot analysis; assay type: functional, cell-based

Compound	IC50 (MDA-MB-231)	IC50 (A549 [1])	IC50 (DU-145)	IC50 (HEK293 [2])	also measured
COc1ccc(-c2cc(/C=C/C(=O)c3ccc(C)c(C)c3)nc3cc(-c4ccccc4)nn23)cc1OC	11.5 µM	9.3 µM	12.1 µM	46.2 µM	–
COc1cc(-c2cc(C(=O)/C=C/c3ccccc3)nc3cc(-c4ccccc4)nn23)cc(OC)c1OC	19.2 µM	18 µM	16.3 µM	44.8 µM	–
COc1ccc(-c2cc(C(=O)/C=C/c3ccc(Cl)cc3)nc3cc(-c4ccccc4)nn23)cc1OC	23.7 µM	22 µM	22.4 µM	39.1 µM	–
COc1ccc(C(=O)/C=C/c2cc(-c3ccc(OC)c(OC)c3)n3nc(-c4ccccc4)cc3n2)cc1OC	2.6 µM	3.9 µM	7.2 µM	32.5 µM	Activity (A549 [3]): 29.5%; Activity (HEK293 [4]): Non-Toxic; Activity (A549 [5]): Active; Activity (A549 [6]): Active; Activity (A549 [7]): Active; Activity (A549 [8]): Active; Activity (A549 [9]): Active; Activity (HEK293 [10]): Non-Toxic; Activity (HEK293 [11]): Non-Toxic; Activity (HEK293 [12]): Non-Toxic; Activity (HEK293 [13]): Non-Toxic; Activity (A549 [14]): Active
COc1cc(-c2cc(/C=C/C(=O)c3ccc(C)c(C)c3)nc3cc(-c4ccccc4)nn23)cc(OC)c1OC	13.5 µM	10.6 µM	15.4 µM	72.5 µM	–
COc1ccc(C(=O)/C=C/c2cc(-c3ccc(OC)cc3)n3nc(-c4ccccc4)cc3n2)cc1	6.3 µM	2.9 µM	8.5 µM	36.1 µM	Activity (A549 [3]): 29.6%; Activity (HEK293 [4]): Non-Toxic; Activity (A549 [5]): Active; Activity (A549 [6]): Active; Activity (A549 [7]): Active; Activity (A549 [8]): Active; Activity (A549 [9]): Active; Activity (HEK293 [10]): Non-Toxic; Activity (HEK293 [11]): Non-Toxic; Activity (HEK293 [12]): Non-Toxic; Activity (HEK293 [13]): Non-Toxic; Activity (A549 [14]): Active
COc1cc(-c2cc(/C=C/C(=O)c3ccc(Cl)cc3)nc3cc(-c4ccccc4)nn23)cc(OC)c1OC	32.5 µM	15.5 µM	29.3 µM	≥ 100 µM	–
COc1ccc(/C=C/C(=O)c2cc(-c3cc(OC)c(OC)c(OC)c3)n3nc(-c4ccccc4)cc3n2)cc1	16.5 µM	21.2 µM	16.9 µM	46.6 µM	–
COc1ccc(-c2cc(C(=O)/C=C/c3ccccc3)nc3cc(-c4ccccc4)nn23)cc1OC	23.3 µM	18.6 µM	15.6 µM	64.1 µM	–
COc1ccc(C(=O)/C=C/c2cc(-c3cc(OC)c(OC)c(OC)c3)n3nc(-c4ccccc4)cc3n2)cc1	13.2 µM	14.6 µM	25.2 µM	79.8 µM	–
COc1cc(-c2cc(/C=C/C(=O)c3ccc(C)cc3)nc3cc(-c4ccccc4)nn23)cc(OC)c1OC	23.9 µM	19.4 µM	27.1 µM	50.4 µM	–
COc1ccc(-c2cc(C(=O)/C=C/c3cc(OC)c(OC)c(OC)c3)nc3cc(-c4ccccc4)nn23)cc1OC	16.7 µM	15.4 µM	14.7 µM	46.8 µM	–
COc1ccc(-c2cc(/C=C/C(=O)c3cc(OC)c(OC)c(OC)c3)nc3cc(-c4ccccc4)nn23)cc1OC	4.7 µM	7.2 µM	8.3 µM	35 µM	Activity (A549 [3]): 33.11%; Activity (HEK293 [4]): Non-Toxic; Activity (A549 [5]): Active; Activity (A549 [6]): Active; Activity (A549 [7]): Active; Activity (A549 [8]): Active; Activity (A549 [9]): Active; Activity (HEK293 [10]): Non-Toxic; Activity (HEK293 [11]): Non-Toxic; Activity (HEK293 [12]): Non-Toxic; Activity (HEK293 [13]): Non-Toxic; Activity (A549 [14]): Active
COc1ccc(/C=C/C(=O)c2cc(-c3cc(OC)c(OC)c(OC)c3)n3nc(-c4ccccc4)cc3n2)cc1OC	14.2 µM	20.5 µM	15.3 µM	41 µM	–
COc1ccc(C(=O)/C=C/c2cc(-c3cc(OC)c(OC)c(OC)c3)n3nc(-c4ccccc4)cc3n2)cc1OC	18.3 µM	17.8 µM	29.9 µM	81.7 µM	–
COc1cc(-c2cc(C(=O)/C=C/c3ccc(C)cc3)nc3cc(-c4ccccc4)nn23)cc(OC)c1OC	18.6 µM	20 µM	21.9 µM	56.1 µM	–
COc1cc(-c2cc(/C=C/C(=O)c3ccccc3)nc3cc(-c4ccccc4)nn23)cc(OC)c1OC	15.8 µM	18.2 µM	34.3 µM	≥ 100 µM	–
COc1cc(/C=C/C(=O)c2cc(-c3cc(OC)c(OC)c(OC)c3)n3nc(-c4ccccc4)cc3n2)cc(OC)c1OC	18.4 µM	25.9 µM	17.9 µM	41 µM	–
COc1ccc(-c2cc(/C=C/C(=O)c3ccc(Cl)cc3)nc3cc(-c4ccccc4)nn23)cc1OC	17.1 µM	15.4 µM	21.3 µM	44.1 µM	–
COc1ccc(-c2cc(/C=C/C(=O)c3ccccc3)nc3cc(-c4ccccc4)nn23)cc1	9.9 µM	8.6 µM	13.7 µM	53.2 µM	–
COc1ccc(-c2cc(/C=C/C(=O)c3ccccc3)nc3cc(-c4ccccc4)nn23)cc1OC	11.8 µM	10.7 µM	10 µM	51.2 µM	–
COc1ccc(-c2cc(/C=C/C(=O)c3ccc(OC)c(OC)c3)nc3cc(-c4ccccc4)nn23)cc1	8.7 µM	7.4 µM	16.4 µM	48.5 µM	–
COc1ccc(C(=O)/C=C/c2cc(-c3ccc(OC)c(OC)c3)n3nc(-c4ccccc4)cc3n2)cc1	13.9 µM	11.9 µM	14.6 µM	40 µM	–
COc1cc(C(=O)/C=C/c2cc(-c3cc(OC)c(OC)c(OC)c3)n3nc(-c4ccccc4)cc3n2)cc(OC)c1OC	24.3 µM	20.5 µM	34.9 µM	≥ 100 µM	–
COc1ccc(-c2cc(C(=O)/C=C/c3ccc(C)cc3)nc3cc(-c4ccccc4)nn23)cc1OC	22.6 µM	22.2 µM	19.5 µM	57.4 µM	–
COc1cc(-c2cc(C(=O)/C=C/c3ccc(Cl)cc3)nc3cc(-c4ccccc4)nn23)cc(OC)c1OC	21.6 µM	23.8 µM	19.5 µM	53.9 µM	–
COc1ccc(-c2cc(/C=C/C(=O)c3ccc(C)cc3)nc3cc(-c4ccccc4)nn23)cc1OC	19.8 µM	17.2 µM	26.8 µM	62.6 µM	–
COc1ccc(/C=C/C(=O)c2cc(-c3ccc(OC)c(OC)c3)n3nc(-c4ccccc4)cc3n2)cc1	22 µM	19.3 µM	14.9 µM	50.7 µM	–
C#Cc1cccc(Nc2ncnc3cc(OCCOC)c(OCCOC)cc23)c1 [ERLOTINIB]	14.7 µM	10.4 µM	18.4 µM	30.3 µM	Activity (A549 [3]): 24.5%; Activity (HEK293 [4]): Non-Toxic; Activity (A549 [5]): inactive
